This note sets out measurements from ChEMBL document CHEMBL4622853, “Design and synthesis of novel pyrrolo[2,3-b]pyridine derivatives targeting V600EBRAF” (Bioorg Med Chem, 2020).

The target of assay [1] is T1, Serine/threonine-protein kinase B-raf (Homo sapiens, UniProt P15056). Put plainly: Inhibition of human wild type BRAF at 10 uM by ELISA. The essentials:
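Wild-type BRAF kinase inhibition run in the same manner as the V600E-B-RAF ELISA, reported as percent inhibition at 10 µM.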

Assay [2] deals with Serine/threonine-protein kinase B-raf (Homo sapiens), P15056 [V600E]. Put plainly: Inhibition of human BRAF V600E mutant at 10 uM by ELISA. (In general: An ELISA detects its analyte on a solid surface through an enzyme-linked reagent.)
For assay [3], the target named is Serine/threonine-protein kinase B-raf (Homo sapiens, UniProt P15056, V600E). Put plainly: Inhibition of human BRAF V600E mutant by ELISA.
For assay [4], the target named is T1, Serine/threonine-protein kinase B-raf. Put plainly: Inhibition of BRAF (unknown origin).

Serine/threonine-protein kinase B-raf (Homo sapiens), P15056 [V600E], sequence (P15056 whole entry V600E): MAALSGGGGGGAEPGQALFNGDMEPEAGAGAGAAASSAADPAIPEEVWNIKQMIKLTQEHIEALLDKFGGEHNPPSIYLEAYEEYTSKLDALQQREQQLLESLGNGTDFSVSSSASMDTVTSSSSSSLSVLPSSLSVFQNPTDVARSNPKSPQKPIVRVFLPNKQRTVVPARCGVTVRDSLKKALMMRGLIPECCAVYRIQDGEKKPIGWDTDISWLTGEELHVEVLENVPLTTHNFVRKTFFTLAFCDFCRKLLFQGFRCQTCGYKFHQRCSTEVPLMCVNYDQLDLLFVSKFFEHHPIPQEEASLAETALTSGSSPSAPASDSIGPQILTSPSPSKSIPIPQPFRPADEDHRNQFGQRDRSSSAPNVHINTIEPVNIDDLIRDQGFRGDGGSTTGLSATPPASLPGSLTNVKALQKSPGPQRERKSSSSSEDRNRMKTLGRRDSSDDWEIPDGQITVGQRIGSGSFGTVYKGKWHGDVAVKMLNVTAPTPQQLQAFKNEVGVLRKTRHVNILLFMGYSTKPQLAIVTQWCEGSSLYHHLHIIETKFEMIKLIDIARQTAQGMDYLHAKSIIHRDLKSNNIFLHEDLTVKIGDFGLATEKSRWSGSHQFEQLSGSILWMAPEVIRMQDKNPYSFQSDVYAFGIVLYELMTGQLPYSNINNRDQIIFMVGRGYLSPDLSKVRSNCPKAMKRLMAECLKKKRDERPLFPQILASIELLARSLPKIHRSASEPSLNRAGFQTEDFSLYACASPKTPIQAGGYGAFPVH
T1 sequence (P15056 whole entry): as the sequence (P15056 whole entry V600E) above, with E600V counted along it
Serine/threonine-protein kinase B-raf (Homo sapiens, UniProt P15056, V600E), sequence (P15056 2-766 V600E limits assumed): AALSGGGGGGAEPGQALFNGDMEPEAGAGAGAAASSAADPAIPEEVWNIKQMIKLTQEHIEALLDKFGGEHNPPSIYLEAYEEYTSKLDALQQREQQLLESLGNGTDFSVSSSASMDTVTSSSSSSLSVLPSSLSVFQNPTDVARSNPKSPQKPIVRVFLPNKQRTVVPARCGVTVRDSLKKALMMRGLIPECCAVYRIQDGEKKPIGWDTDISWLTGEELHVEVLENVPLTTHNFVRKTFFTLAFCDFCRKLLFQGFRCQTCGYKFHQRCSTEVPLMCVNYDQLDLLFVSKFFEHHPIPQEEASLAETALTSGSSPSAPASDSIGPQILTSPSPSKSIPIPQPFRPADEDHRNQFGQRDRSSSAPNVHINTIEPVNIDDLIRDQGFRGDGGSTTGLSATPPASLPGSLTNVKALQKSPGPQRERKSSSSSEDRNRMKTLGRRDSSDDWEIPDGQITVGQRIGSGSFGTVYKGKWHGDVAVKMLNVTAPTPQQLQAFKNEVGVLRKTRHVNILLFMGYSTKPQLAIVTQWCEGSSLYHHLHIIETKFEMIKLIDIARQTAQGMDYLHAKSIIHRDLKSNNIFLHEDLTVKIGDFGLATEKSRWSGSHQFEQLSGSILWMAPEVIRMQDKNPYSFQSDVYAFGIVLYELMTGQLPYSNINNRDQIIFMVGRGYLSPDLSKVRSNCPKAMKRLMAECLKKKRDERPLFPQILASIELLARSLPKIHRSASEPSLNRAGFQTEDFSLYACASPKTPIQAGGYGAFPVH

For the compound `COc1ccc(NC(=O)Nc2ccc(F)c(C(=O)c3c[nH]c4ncccc34)c2F)cc1`, the values for the inhibition in assay [1] and in assay [2] were 69.6% and 81.3%, respectively.
As for `Cc1ccc(S(=O)(=O)NCCCNc2nccc(-n3ccc4cccnc43)n2)cc1`, the IC50 in assay [3] turned out to be 1000 nM. Also, the inhibition stood at 83.3% in assay [1] and 93% in assay [2].
Take `O=S(=O)(NCCNc1nccc(-n2ccc3cccnc32)n1)c1ccc(Br)cc1`: the values for the inhibition in assay [1] and in assay [2] were 44.6% and 65.9%, respectively.
The like results for `O=S(=O)(NCCNc1nccc(-n2ccc3cccnc32)n1)c1ccccc1` were, in that order, 52.3% and 66.5%.
Regarding `O=S(=O)(NCCCNc1nccc(-n2ccc3cccnc32)n1)c1cccc(Br)c1`, the IC50 in assay [3] came to 500 nM. Further, the inhibition in assay [1] stood at 89.4%; in assay [2], 96.7%.
In the case of `O=C(NCCNc1nccc(-n2ccc3cccnc32)n1)c1ccc(F)cc1`, the inhibition came to 56.8% in assay [1] and 70% in assay [2].
The corresponding values for `Cc1ccc(C(=O)NCCCNc2nccc(-n3ccc4cccnc43)n2)cc1` are 50% and 61.6%.
The corresponding values for `O=C(NCCCNc1nccc(-n2ccc3cccnc32)n1)c1ccc(F)cc1` are 58.7% and 67.5%.
With `O=S(=O)(NCCNc1nccc(-n2ccc3cccnc32)n1)c1ccc(F)cc1`, the inhibition was found to be 55.9% in assay [1] and 89.5% in assay [2].
Regarding `O=S(=O)(NCCNc1nccc(-n2ccc3cccnc32)n1)c1cccc(C(F)(F)F)c1`, the inhibition in assay [1] stood at 10.2%; in assay [2] it was 18.1%.
`O=S(=O)(NCCCNc1nccc(-n2ccc3cccnc32)n1)c1ccc(F)cc1`: the IC50 in assay [3] is 880 nM. Moreover, the inhibition in assay [1] is 79.7%; in assay [2], 95.2%.
As to `O=C(Nc1cccc(F)c1)Nc1ccc(F)c(C(=O)c2c[nH]c3ncccc23)c1F`, the inhibition in assay [1] turned out to be 51.2%; in assay [2], 49%.
The corresponding values for `O=C(NCCNc1nccc(-n2ccc3cccnc32)n1)c1ccccc1` are 86.3% and 86.3%.
On to `O=S(=O)(NCCCNc1nccc(-n2ccc3cccnc32)n1)c1ccccc1`, for which the IC50 in assay [3] worked out at 750 nM. For the same compound, the results for the inhibition in assay [1] and in assay [2] were 81.4% and 95.5%, respectively.
As for `O=C(NCCNc1nccc(-n2ccc3cccnc32)n1)c1c(F)cccc1F`, the inhibition is 0.1% in assay [1] and -1.9% in assay [2].
Turning to `Cc1ccc(NC(=O)Nc2ccc(F)c(C(=O)c3c[nH]c4ncccc34)c2F)cc1`, in assay [3], half-maximal inhibition (IC50) was put at 85 nM. Further, the results for the inhibition in assay [1] and in assay [2] were 77.6% and 98.4%, respectively.
On to `O=S(=O)(NCCCNc1nccc(-n2ccc3cccnc32)n1)c1ccc(Cl)cc1`, for which the figures for the inhibition in assay [1] and in assay [2] were 66.5% and 96.8%, respectively.
The like results for `O=S(=O)(NCCNc1nccc(-n2ccc3cccnc32)n1)c1cccc(Br)c1` were, in that order, 55.2% and 65.3%.
Turning to `O=C(NCCNc1nccc(-n2ccc3cccnc32)n1)c1ccc(C(F)(F)F)cc1`, the inhibition in assay [1] came out at 12.1%; in assay [2], 32.9%.
For the compound `O=C(NCCCNc1nccc(-n2ccc3cccnc32)n1)c1ccccc1`, the inhibition in assay [1] amounted to 60.9%; in assay [2] it was 69.4%.
For `O=C(NCCCNc1nccc(-n2ccc3cccnc32)n1)c1ccc(Cl)cc1`, the inhibition in assay [1] turned out to be 72.1%; in assay [2] it was 80.7%.
`COc1ccc(S(=O)(=O)NCCCNc2nccc(-n3ccc4cccnc43)n2)cc1` registered an IC50 in assay [3] of 790 nM. Further, the values for the inhibition in assay [1] and in assay [2] were 82.1% and 94.5%, respectively.
With `O=C(NCCNc1nccc(-n2ccc3cccnc32)n1)C1CCCCC1`, the inhibition in assay [1] was 43.4%; in assay [2] it was 73.7%.
As for `Cc1ccc(C(=O)NCCNc2nccc(-n3ccc4cccnc43)n2)cc1`, the inhibition in assay [1] was 53.8%; in assay [2] it was 81.8%.
The like results for `O=C(NCCNc1nccc(-n2ccc3cccnc32)n1)c1ccc(Cl)cc1` were, in that order, -1.1% and 0.16%.
Take `O=C(Nc1ccc(F)c(C(=O)c2c[nH]c3ncccc23)c1F)Nc1cccc2ccccc12`: the inhibition was determined as 68.9% in assay [1] and 85.6% in assay [2].
In the case of `O=C(NCCCNc1nccc(-n2ccc3cccnc32)n1)c1c(F)cccc1F`, the results for the inhibition in assay [1] and in assay [2] were 67.2% and 72.6%, respectively.
Consider `COc1ccc(S(=O)(=O)NCCNc2nccc(-n3ccc4cccnc43)n2)cc1`, for which the inhibition in assay [1] worked out at 39.2%; in assay [2], 56.7%.
The corresponding values for `Cc1ccc(S(=O)(=O)NCCNc2nccc(-n3ccc4cccnc43)n2)cc1` are 26.3% and 41.1%.
As to `O=C(NCCCNc1nccc(-n2ccc3cccnc32)n1)C1CCCCC1`, the inhibition in assay [1] was 41.2%; in assay [2], 49.6%.
Turning to `O=C(Nc1ccc(Br)cc1)Nc1ccc(F)c(C(=O)c2c[nH]c3ncccc23)c1F`, the inhibition stood at 80.1% in assay [1] and 92% in assay [2].
The like results for `O=S(=O)(NCCNc1nccc(-n2ccc3cccnc32)n1)c1ccc(Cl)cc1` were, in that order, 49.2% and 63.7%.
Turning to `CCCS(=O)(=O)Nc1ccc(F)c(-n2cc(-c3cncnc3)c3nc(N(C)C4CCN(CC)CC4)ccc32)c1F` [XP-102], 0.4 nM corresponded to half-maximal inhibition in assay [4] (IC50).
In turn, `O=S(=O)(NCCCNc1nccc(-n2ccc3cccnc32)n1)c1ccc(Br)cc1` registered an IC50 in assay [3] of 350 nM. Besides, the inhibition in assay [1] was found to be 75.2%; in assay [2], 97.7%.
In assay [3], `O=S(=O)(NCCCNc1nccc(-n2ccc3cccnc32)n1)c1cccc(C(F)(F)F)c1` returned an IC50 of 1100 nM. The values for the inhibition in assay [1] and in assay [2] were 86.3% and 96.1%, respectively.
Turning to `O=C(NCCCNc1nccc(-n2ccc3cccnc32)n1)c1ccc(C(F)(F)F)cc1`, the values for the inhibition in assay [1] and in assay [2] were 9.45% and 15.3%, respectively.
The like results for `O=C(Nc1ccccc1)Nc1ccc(F)c(C(=O)c2c[nH]c3ncccc23)c1F` were, in that order, 86.5% and 94.5%.

The term inhibition denotes the drop in the measured response relative to a control, in per cent. As a reminder, the IC50 is the concentration that gives 50% inhibition. A low value points to greater potency.
